EBNA-1 inh – blocks EBNA-1 binding to DNA. EBNA-1 DNA binding, fluorescence polarization. 300,000 tested, 0.34% active. inhibition, % at 14.8 µM; in the data active = inhibition above about 28%
HCV core dimer – HCV core protein dimerization inhibition; TR-FRET GST/Flag-core106 dimerization, 1536-well; inhibition, % at 5 µM; 300,000 tested, 0.33% active; AID 1899;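 active = inhibition above the mean of all tested compounds plus 3 SD, set per screening campaign, cut at about 45% in these data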
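test system = GST/Flag-tagged HCV core106 proteins | probe or stimulus = Eu donor and XL665 acceptor anti-tag antibodies | times = compound-protein-antibody incubation 4 h at 22.5 °C | signal = TR-FRET, excitation 340 nm, emission 617 and 671 nm | measure = percent inhibition of core106 dimerization signal | controls = wells lacking GST-core106 and wells with excess unlabelled core106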
PfM18AAP inh – PfM18AAP enzyme inhibition. recombinant PfM18AAP, H-Glu-NHMec fluorogenic cleavage. inhibition, % at 7.35 µM. 290,000 tested, 1.2% active;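 active = inhibition above the campaign mean inhibition over all tested compounds plus 3 SD, cut at about 28% in these data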
ALR H2O2 inh – inhibitors of human sulfhydryl oxidase ALR; P55789; purified ALR, DTT oxidation, H2O2 HRP-luminol luminescence; inhibition, % (test concentration not listed); 290,000 tested, 3.8% active; AID 485317;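 active = mean replicate inhibition above about 79%, with every replicate also reaching it, limit read from the data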
Target sequence (P55789 whole entry, looked up): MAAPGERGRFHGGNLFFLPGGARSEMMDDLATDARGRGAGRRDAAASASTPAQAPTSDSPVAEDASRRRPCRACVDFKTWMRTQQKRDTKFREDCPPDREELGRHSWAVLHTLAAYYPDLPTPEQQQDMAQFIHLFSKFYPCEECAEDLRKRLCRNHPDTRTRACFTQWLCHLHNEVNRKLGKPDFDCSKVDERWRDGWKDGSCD
ZTA DNA inh – blocks Epstein-Barr virus ZTA, an EBNA-1 counter-screen; P03206; ZTA-DNA binding, fluorescence polarization; inhibition, % at 11 µM; 320,000 tested, 0.15% active; AID 2234; in the data active = inhibition above about 33%
Target sequence (P03206 whole entry, looked up): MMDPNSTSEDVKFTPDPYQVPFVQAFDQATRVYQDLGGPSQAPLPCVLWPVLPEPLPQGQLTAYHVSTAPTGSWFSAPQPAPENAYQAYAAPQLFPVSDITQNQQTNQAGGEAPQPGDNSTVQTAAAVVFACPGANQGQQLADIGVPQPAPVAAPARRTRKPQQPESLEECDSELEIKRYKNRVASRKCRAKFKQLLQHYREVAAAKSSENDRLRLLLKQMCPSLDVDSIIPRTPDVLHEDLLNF
NS3 helicase inh – blocks Hepatitis C virus NS3 helicase unwinding | NS3 helicase DNA unwinding, Cy5 molecular beacon fluorescence | inhibition, % at 10.9 µM | 290,000 tested, 0.56% active;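 active = inhibition above the mean of all tested compounds plus 3 SD, set per campaign, cut at about 35% in these data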
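System: Hepatitis C virus NS3 helicase domain fragment enzyme | Reagent: Annealed dual-labelled DNA beacon duplex, ATP-started | Compound dosing: 10.9 µM single point, 0.8% DMSO | Incubation: 1 h reaction at 25 °C, ATP-initiated | Technique: Cy5 fluorescence | Evaluation: Percent inhibition from t60/t0 fluorescence ratio | Benchmarks: Low DMSO, high thioflavine S at 110 µM | Replication: Singlicate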
EBNA-1 confirm – EBNA-1 (EBV) inhibition, confirmation; shares compounds with EBNA-1 inh; 830 tested, 35% active; inhibition, % at 14.8 µM; AID 2292; Recombinant EBNA-1 DBD, Cy5-DNA fluorescence polarization;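 active = mean inhibition across replicates above a set limit taken from the earlier primary screen, cut at about 28% in these data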
ZTA DNA inh trip – counter-screen for EBNA-1 inhibitors: Epstein-Barr virus ZTA inhibitors, triplicate; shares compounds with EBNA-1 inh; Zta-ZRE DNA binding, Cy5 fluorescence polarization; inhibition, % at 11.1 µM; 830 tested, under 10 active; AID 2328;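 active = mean inhibition over triplicates above a set limit taken from the primary EBNA-1 screen, cut at about 37% in these data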;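 also: purified full length Zta protein with Cy5 labeled ZRE DNA probe; inhibitors lower polarization by freeing the labeled DNA probe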
Large screens that a line does not name were inactive (follow-up assays come after a bar, where shown). In the library only some 5.2% were active in any assay of this set; here they are far more common.

COC(=O)C1CCN(C(=O)COc2ccc(S(=O)(=O)N3CCOCC3)cc2Cl)CC1	none (no result: EBNA-1 inh, HCV core dimer, PfM18AAP inh, ZTA DNA inh, NS3 helicase inh)
CC(=O)c1cc(C)ccc1OC(=O)c1cccc2nc(C)oc12	EBNA-1 inh 81 | EBNA-1 confirm inactive | ZTA DNA inh trip inactive
Cc1cccc(C)c1OCC(O)CN (centres undefined)	none
Cc1oc(-c2ccccc2)nc1C(=O)Nc1nccs1	EBNA-1 inh 51.8 | EBNA-1 confirm inactive | ZTA DNA inh trip inactive
O=C(NCc1ccc(-c2nc3ccccc3s2)cc1)c1cc2ccccc2o1	EBNA-1 inh 28.2 (no result: ALR H2O2 inh) | EBNA-1 confirm inactive | ZTA DNA inh trip inactive
COc1cc(/C=C/C(=O)OCC(=O)Nc2cc(S(=O)(=O)N(C)C)ccc2Cl)ccc1O	none
CCOCCc1nnc(NC(=O)CCS(=O)(=O)c2ccccc2)s1	none
Cc1cc(N2CCOCC2)ccc1/C=C1\NC(=O)N(CC(=O)Nc2ccccc2C)C1=O	EBNA-1 inh 42 | EBNA-1 confirm inactive | ZTA DNA inh trip inactive
COc1n[nH]c(C(=O)Nc2nc3ccccc3s2)c1[N+](=O)[O-]	EBNA-1 inh 34 | EBNA-1 confirm inactive | ZTA DNA inh trip inactive
O=C(Nc1cccc(NC(=O)c2ccc(F)cc2)c1)c1ccc(F)cc1	EBNA-1 inh 28.3 | EBNA-1 confirm inactive | ZTA DNA inh trip inactive
CN1CCN(CCCNC(=S)Nc2ccc(F)c(Cl)c2)CC1	none (no result: ALR H2O2 inh)
Cc1cc(NC(=O)CSc2nc(-c3ccc(F)cc3)cs2)no1	EBNA-1 inh 43.7 (no result: ALR H2O2 inh) | EBNA-1 confirm inactive | ZTA DNA inh trip inactive
COc1ccc(-n2c(SCC(=O)Nc3ccccc3OC)nc(O)c(Cc3ccccc3)c2=O)cc1	none
CN1CCN(C(=O)C2CC(=O)N(c3ccc(Cl)cc3)C2)CC1 (centres undefined)	none
O=C(COC(=O)c1cc(Cl)ccc1[N+](=O)[O-])NC1CC1	none (no result: EBNA-1 inh, HCV core dimer, PfM18AAP inh, ZTA DNA inh, NS3 helicase inh)
Cc1ccc(S(=O)(=O)CC(=O)N2CC(C)OC(C)C2)cc1 (centres undefined)	none
COc1ccc(NC(=O)c2cc(-c3cccnc3)nc3c(C)c(C)ccc23)c(OC)c1	EBNA-1 inh 33 | EBNA-1 confirm inactive | ZTA DNA inh trip inactive
Cc1ccc(-c2nc(CS(=O)(=O)CC(=O)NCCN3CCOCC3)c(C)o2)cc1	none
COC(=O)c1ccccc1NC(=O)CSc1nc2cccnc2n1C	none
Cc1nn(-c2ccccc2)c2sc(C(=O)OCn3nnc4ccccc4c3=O)cc12	EBNA-1 inh 35.4 (no result: ALR H2O2 inh) | EBNA-1 confirm inactive | ZTA DNA inh trip inactive
Cc1ccc(N(CC(=O)NC2CCCCC2)C(=O)Cn2nnc(-c3ccc(C)o3)n2)cc1	none (no result: ALR H2O2 inh)
COc1cccc(N2CC(C(=O)Nc3c(C(N)=O)oc4ccccc34)CC2=O)c1 (centres undefined)	none (no result: PfM18AAP inh, NS3 helicase inh)
COc1cc(NS(=O)(=O)c2ccc(NC(=O)/C=C/c3ccc([N+](=O)[O-])cc3)cc2)ncn1	none
COc1ccc(CNS(=O)(=O)NCc2ccc(C)cc2)cc1	EBNA-1 inh 56 | EBNA-1 confirm inactive | ZTA DNA inh trip inactive
Cn1cc(Cl)c(-c2n[nH]c(=S)n2-c2ccccc2)n1	none
Fc1ccc(/C=N/NC(=S)Nc2ccc(Cl)cc2)cc1F	none
O=C1COc2ccc(C(=O)COC(=O)c3cc(S(=O)(=O)NCc4ccccc4)ccc3O)cc2N1	EBNA-1 inh 31.3 | EBNA-1 confirm inactive | ZTA DNA inh trip inactive
Cc1sc2nc(SCC(=O)NCc3ccco3)n(CCc3ccccc3)c(=O)c2c1C	EBNA-1 inh 30.2 (no result: ALR H2O2 inh) | EBNA-1 confirm inactive | ZTA DNA inh trip inactive
CC1CC(C)CN(C(=O)CCCNC(=O)c2ccc(Cl)cc2)C1 (centres undefined)	none
Nc1nc(SCC(=O)Nc2ccc(Cl)cc2)[nH]c(=O)c1-c1ccccc1	none
C=CCn1c(SCC(=O)NC(=O)NCc2ccco2)nc2sc(CC)cc2c1=O	EBNA-1 inh 27.8 (no result: ALR H2O2 inh) | EBNA-1 confirm inactive | ZTA DNA inh trip inactive
CCOC(=O)CNC(=O)Cn1cnc2c(nnn2-c2ccc(OC)cc2)c1=O	none
CC(=O)N1c2ccc(S(=O)(=O)NCC3CCC(C(=O)NC4CCCCC4)CC3)cc2CC1C (centres undefined)	EBNA-1 inh 41 | EBNA-1 confirm inactive | ZTA DNA inh trip inactive
COc1cccc(-c2c(C(=O)N/N=C(\C)c3ccc(Cl)s3)nnn2-c2nonc2N)c1	EBNA-1 inh 35 | EBNA-1 confirm inactive | ZTA DNA inh trip inactive
COc1ccc(-c2cn3c(C)c(C(=O)NCc4ccc5c(c4)OCO5)sc3n2)cc1	EBNA-1 inh 80.5 | EBNA-1 confirm 125.5 | ZTA DNA inh trip inactive
CCCNC(=O)c1ccc2c(=O)c(O)c(-c3ccc(OC)cc3)[nH]c2c1	EBNA-1 inh 32 (no result: PfM18AAP inh, NS3 helicase inh) | EBNA-1 confirm inactive | ZTA DNA inh trip inactive
CCOC(=O)C1(CCOc2ccccc2)CCN(Cc2ccc(OC)c(COC)c2)CC1	none
COc1ccc(/C=C/C(=O)Oc2cccc(/C=N/NC(=O)COc3c(C)cccc3C)c2)cc1	EBNA-1 inh 39 | EBNA-1 confirm 74 | ZTA DNA inh trip inactive
COc1ccccc1C(=O)Nc1nc2ccccc2s1	EBNA-1 inh 31 | EBNA-1 confirm inactive | ZTA DNA inh trip inactive
CC(C)(C)OC(=O)C[C@H]1C/C=C\C[C@@H](CC(=O)N[C@H](CO)Cc2ccccc2)C(=O)NC[C@H](c2ccccc2)OC1=O	none (no result: EBNA-1 inh, HCV core dimer, PfM18AAP inh, ZTA DNA inh, NS3 helicase inh)
CCOc1ccc(-n2nnc3c(=O)n(CC(=O)c4ccccc4)cnc32)cc1	EBNA-1 inh 29.6 | EBNA-1 confirm inactive | ZTA DNA inh trip inactive
Cc1ccc(-n2cccc2/C=C2/NC(=O)N(CC(=O)Nc3cccc(C)c3)C2=O)cc1	none
Oc1cccc(/C=N/Nc2ncnc3c2ncn3Cc2ccccc2)c1	none
C=CCOc1ccc(-c2nc3c(c(=O)[nH]c(=O)n3Cc3ccccc3)n2CCCOC)cc1	EBNA-1 inh 29 | EBNA-1 confirm inactive | ZTA DNA inh trip inactive
Cc1ccc(S(=O)(=O)N(C)C)cc1NC(=O)COC(=O)CCCOc1ccccc1	EBNA-1 inh 72 | EBNA-1 confirm inactive | ZTA DNA inh trip inactive
COc1ccc(C(=O)/C=C2\Sc3ccccc3N2C)cc1	none
CN1C(=O)CC(C(=O)Nc2ccccc2F)SC1=Nc1ccc2c(c1)OCO2 (centres undefined)	EBNA-1 inh 28 | EBNA-1 confirm 50 | ZTA DNA inh trip inactive
COc1cc2c(cc1NC(=O)c1cccc(S(=O)(=O)N(C)C)c1)oc1ccccc12	none
O=C(CSc1ccc(-c2ccccc2)nn1)c1ccccc1	EBNA-1 inh 40 | EBNA-1 confirm inactive | ZTA DNA inh trip inactive
CC(=O)c1ccc(O)c(CC=C(C)C)c1O	none (no result: PfM18AAP inh, ALR H2O2 inh, NS3 helicase inh)
N=C1/C(=C\c2ccc(-c3cccc(C(=O)O)c3)o2)C(=O)N=C2SC=C(c3ccccc3)N12	EBNA-1 inh 32 | EBNA-1 confirm 36 | ZTA DNA inh trip inactive
O=S(=O)(c1ccc(Cl)cc1)N1CCN=C1SCc1cccc(Cl)c1	none (no result: ALR H2O2 inh)
Cc1ccc(OC(C)C(=O)N2CC(=O)Nc3ccccc32)c(C)c1 (centres undefined)	none
S=c1[nH]nc(-c2cnccn2)n1-c1ccccc1	none

Assay outcomes from PubChem BioAssay.
